{"source": "paper PMC6445238", "about": "(Drug Design, Development and Therapy, 2019)", "key": {"[1]": {"assay": "SAD study, safety and tolerability", "assay_type": "in vivo, human", "conditions": "for Abdominal discomfort, number of subjects (%) / Cough, number of subjects (%) / Eye swelling, number of subjects (%) / Face injury, number of subjects (%) / Headache, number of subjects (%) / Hot flush, number of subjects (%) / Hyperbilirubinemia, number of subjects (%) / Hypoesthesia, number of subjects (%) / Influenza, number of subjects (%) / Pain in extremity, number of subjects (%) / Proteinuria, number of subjects (%) / Subjects with any TEAEs, number of subjects (%) / Syncope, number of subjects (%): N=6", "summary_of_the_method": "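SAD cohorts were 6 active and 2 placebo healthy males given a single oral dose, with 2 sentinel subjects dosed at least 24 h before the rest. Confinement ran day −1 to day 3, with outpatient visits on days 4 and 7 and follow-up on day 14. Safety covered vital signs, clinical labs, 12-lead ECG, physical exams, and reported or observed AEs, coded with MedDRA 19.1. Counts are subjects with AEs, % of the safety population. Placebo subjects were pooled.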"}, "[2]": {"conditions": "2 weeks, up to 1,000 mg/kg/day; cited from earlier work"}}, "note": "“Also recorded” adds a separate entry of the source.", "data": [{"smiles": "Cc1nn(Cc2ccc(Br)cc2)c(C)c1NC(=O)CSc1ccccc1", "note": "[KM-819]", "values": [{"measurement": "serious adverse events (SAEs)", "setting": "[1]; SAD", "result": "no serious adverse events"}, {"measurement": "bilirubin levels", "setting": "[1]; SAD, 10 mg and 30 mg cohorts, day 2, normal on day 7", "result": "increasing trend of bilirubin levels"}, {"measurement": "Abdominal discomfort, number of subjects (%)", "setting": "[1]; single 10 mg, young", "result": 0}, {"measurement": "Cough, number of subjects (%)", "setting": "[1]; single 10 mg, young", "result": 0}, {"measurement": "Eye swelling, number of subjects (%)", "setting": "[1]; single 10 mg, young", "result": 0}, {"measurement": "Face injury, number of subjects (%)", "setting": "[1]; single 10 mg, young", "result": 0}, {"measurement": "Headache, number of subjects (%)", "setting": "[1]; single 10 mg, young", "result": 0}, {"measurement": "Hot flush, number of subjects (%)", "setting": "[1]; single 10 mg, young", "result": 0}, {"measurement": "Hyperbilirubinemia, number of subjects (%)", "setting": "[1]; single 10 mg, young", "result": "2 (33.3)"}, {"measurement": "Hypoesthesia, number of subjects (%)", "setting": "[1]; single 10 mg, young", "result": 0}, {"measurement": "Influenza, number of subjects (%)", "setting": "[1]; single 10 mg, young", "result": 0}, {"measurement": "Pain in extremity, number of subjects (%)", "setting": "[1]; single 10 mg, young", "result": 0}, {"measurement": "Proteinuria, number of subjects (%)", "setting": "[1]; single 10 mg, young", "result": 0}, {"measurement": "Subjects with any TEAEs, number of subjects (%)", "setting": "[1]; single 10 mg, young", "result": "2 (33.3)"}, {"measurement": "Syncope, number of subjects (%)", "setting": "[1]; single 10 mg, young", "result": 0}, {"measurement": "Abdominal discomfort, number of subjects (%)", "setting": "[1]; single 30 mg, young", "result": 0}, {"measurement": "Cough, number of subjects (%)", "setting": "[1]; single 30 mg, young", "result": 0}, {"measurement": "Eye swelling, number of subjects (%)", "setting": "[1]; single 30 mg, young", "result": 0}, {"measurement": "Face injury, number of subjects (%)", "setting": "[1]; single 30 mg, young", "result": 0}, {"measurement": "Headache, number of subjects (%)", "setting": "[1]; single 30 mg, young", "result": 0}, {"measurement": "Hot flush, number of subjects (%)", "setting": "[1]; single 30 mg, young", "result": 0}, {"measurement": "Hyperbilirubinemia, number of subjects (%)", "setting": "[1]; single 30 mg, young", "result": 0}, {"measurement": "Hypoesthesia, number of subjects (%)", "setting": "[1]; single 30 mg, young", "result": 0}, {"measurement": "Influenza, number of subjects (%)", "setting": "[1]; single 30 mg, young", "result": 0}, {"measurement": "Pain in extremity, number of subjects (%)", "setting": "[1]; single 30 mg, young", "result": "1 (16.7)"}, {"measurement": "Proteinuria, number of subjects (%)", "setting": "[1]; single 30 mg, young", "result": 0}, {"measurement": "Subjects with any TEAEs, number of subjects (%)", "setting": "[1]; single 30 mg, young", "result": "2 (33.3)"}, {"measurement": "Syncope, number of subjects (%)", "setting": "[1]; single 30 mg, young", "result": "1 (16.7)"}, {"measurement": "Abdominal discomfort, number of subjects (%)", "setting": "[1]; single 100 mg, young", "result": 0}, {"measurement": "Cough, number of subjects (%)", "setting": "[1]; single 100 mg, young", "result": 0}, {"measurement": "Eye swelling, number of subjects (%)", "setting": "[1]; single 100 mg, young", "result": 0}, {"measurement": "Face injury, number of subjects (%)", "setting": "[1]; single 100 mg, young", "result": 0}, {"measurement": "Headache, number of subjects (%)", "setting": "[1]; single 100 mg, young", "result": 0}, {"measurement": "Hot flush, number of subjects (%)", "setting": "[1]; single 100 mg, young", "result": 0}, {"measurement": "Hyperbilirubinemia, number of subjects (%)", "setting": "[1]; single 100 mg, young", "result": "1 (16.7)"}, {"measurement": "Hypoesthesia, number of subjects (%)", "setting": "[1]; single 100 mg, young", "result": "1 (16.7)"}, {"measurement": "Influenza, number of subjects (%)", "setting": "[1]; single 100 mg, young", "result": 0}, {"measurement": "Pain in extremity, number of subjects (%)", "setting": "[1]; single 100 mg, young", "result": 0}, {"measurement": "Proteinuria, number of subjects (%)", "setting": "[1]; single 100 mg, young", "result": "1 (16.7)"}, {"measurement": "Subjects with any TEAEs, number of subjects (%)", "setting": "[1]; single 100 mg, young", "result": "2 (33.3)"}, {"measurement": "Syncope, number of subjects (%)", "setting": "[1]; single 100 mg, young", "result": 0}, {"measurement": "Abdominal discomfort, number of subjects (%)", "setting": "[1]; single 200 mg, elderly", "result": 0}, {"measurement": "Cough, number of subjects (%)", "setting": "[1]; single 200 mg, elderly", "result": 0}, {"measurement": "Eye swelling, number of subjects (%)", "setting": "[1]; single 200 mg, elderly", "result": 0}, {"measurement": "Face injury, number of subjects (%)", "setting": "[1]; single 200 mg, elderly", "result": "1 (16.7)"}, {"measurement": "Headache, number of subjects (%)", "setting": "[1]; single 200 mg, elderly", "result": "2 (33.3)"}, {"measurement": "Hot flush, number of subjects (%)", "setting": "[1]; single 200 mg, elderly", "result": "1 (16.7)"}, {"measurement": "Hyperbilirubinemia, number of subjects (%)", "setting": "[1]; single 200 mg, elderly", "result": 0}, {"measurement": "Hypoesthesia, number of subjects (%)", "setting": "[1]; single 200 mg, elderly", "result": 0}, {"measurement": "Influenza, number of subjects (%)", "setting": "[1]; single 200 mg, elderly", "result": 0}, {"measurement": "Pain in extremity, number of subjects (%)", "setting": "[1]; single 200 mg, elderly", "result": 0}, {"measurement": "Proteinuria, number of subjects (%)", "setting": "[1]; single 200 mg, elderly", "result": 0}, {"measurement": "Subjects with any TEAEs, number of subjects (%)", "setting": "[1]; single 200 mg, elderly", "result": "2 (33.3)"}, {"measurement": "Syncope, number of subjects (%)", "setting": "[1]; single 200 mg, elderly", "result": 0}, {"measurement": "Abdominal discomfort, number of subjects (%)", "setting": "[1]; single 200 mg, young", "result": "1 (16.7)"}, {"measurement": "Cough, number of subjects (%)", "setting": "[1]; single 200 mg, young", "result": 0}, {"measurement": "Eye swelling, number of subjects (%)", "setting": "[1]; single 200 mg, young", "result": 0}, {"measurement": "Face injury, number of subjects (%)", "setting": "[1]; single 200 mg, young", "result": 0}, {"measurement": "Headache, number of subjects (%)", "setting": "[1]; single 200 mg, young", "result": 0}, {"measurement": "Hot flush, number of subjects (%)", "setting": "[1]; single 200 mg, young", "result": 0}, {"measurement": "Hyperbilirubinemia, number of subjects (%)", "setting": "[1]; single 200 mg, young", "result": 0}, {"measurement": "Hypoesthesia, number of subjects (%)", "setting": "[1]; single 200 mg, young", "result": 0}, {"measurement": "Influenza, number of subjects (%)", "setting": "[1]; single 200 mg, young", "result": 0}, {"measurement": "Pain in extremity, number of subjects (%)", "setting": "[1]; single 200 mg, young", "result": 0}, {"measurement": "Proteinuria, number of subjects (%)", "setting": "[1]; single 200 mg, young", "result": 0}, {"measurement": "Subjects with any TEAEs, number of subjects (%)", "setting": "[1]; single 200 mg, young", "result": "1 (16.7)"}, {"measurement": "Syncope, number of subjects (%)", "setting": "[1]; single 200 mg, young", "result": 0}, {"measurement": "Abdominal discomfort, number of subjects (%)", "setting": "[1]; single 400 mg, young", "result": 0}, {"measurement": "Cough, number of subjects (%)", "setting": "[1]; single 400 mg, young", "result": 0}, {"measurement": "Eye swelling, number of subjects (%)", "setting": "[1]; single 400 mg, young", "result": 0}, {"measurement": "Face injury, number of subjects (%)", "setting": "[1]; single 400 mg, young", "result": 0}, {"measurement": "Headache, number of subjects (%)", "setting": "[1]; single 400 mg, young", "result": 0}, {"measurement": "Hot flush, number of subjects (%)", "setting": "[1]; single 400 mg, young", "result": 0}, {"measurement": "Hyperbilirubinemia, number of subjects (%)", "setting": "[1]; single 400 mg, young", "result": 0}, {"measurement": "Hypoesthesia, number of subjects (%)", "setting": "[1]; single 400 mg, young", "result": 0}, {"measurement": "Influenza, number of subjects (%)", "setting": "[1]; single 400 mg, young", "result": 0}, {"measurement": "Pain in extremity, number of subjects (%)", "setting": "[1]; single 400 mg, young", "result": 0}, {"measurement": "Proteinuria, number of subjects (%)", "setting": "[1]; single 400 mg, young", "result": 0}, {"measurement": "Subjects with any TEAEs, number of subjects (%)", "setting": "[1]; single 400 mg, young", "result": 0}, {"measurement": "Syncope, number of subjects (%)", "setting": "[1]; single 400 mg, young", "result": 0}, {"measurement": "overall safety and tolerability", "setting": "[1]; single or multiple doses", "result": "generally well tolerated; also recorded: no remarkable or significant safety concerns; also recorded: safe and well tolerated"}, {"measurement": "adverse effects after repeated administration", "setting": "[2]", "result": "did not show adverse effects"}]}]}
